Our source for the Activity, inhibition and IC50 values is ChEMBL document CHEMBL1158795 (J Nat Prod, 2005).

Each structure is given as a SMILES string. Active and inactive are the calls of the source. The rule behind the calls is not given here.

In assay [1] the target is Aryl hydrocarbon receptor nuclear translocator (Homo sapiens) (UniProt P27540). Briefly: Inhibition of hypoxia-induced HIF1beta activation in human T47D cells at 10 uM after 4 hrs by Western blotting. The format is cell-based. The procedure, abridged: (§1)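 T47D cells exposed to compound 30 min, then hypoxia (1% O2/94% N2/5% CO2) 4 h. Nuclear extracts prepared; HIF-1α probed by Western blot with monoclonal antibody, membrane stripped and reprobed for HIF-1β with monoclonal anti-HIF-1β antibody.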

Assay [2] is described as follows: Inhibition of luciferase expression in TNT T7 coupled reticulocyte lysate system at 0.3 uM. The format is functional. The procedure, abridged:
(§2)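 Cell-free luciferase expression from Luciferase T7 Control DNA using TNT T7 coupled reticulocyte lysate transcription/translation. Compounds present during reaction; luciferase activity expressed as percentage of untreated control.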

Assay [3] concerns T47D. Nature of the assay: Inhibition of hypoxia-induced VEGF expression in human T47D cells at 0.3 uM after 16 hrs by ELISA. The format is cell-based. The procedure, abridged:
(§3)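 T47D cells given compound for 30 min before hypoxia (1% O2) for 16 h. VEGF protein in cell lysates measured by ELISA, normalized to cellular protein. Representative experiment in triplicate; significance p < 0.05 versus untreated control.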

In assay [4] the test system is T47D. Nature of the assay: Inhibition of VEGF protein expression in human T47D cells at 0.3 uM. Format: functional. Summed up: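 T47D breast carcinoma cells in DMEM/F12 with 10% FBS, 37 °C. Compound added 30 min before hypoxia (1% O2/94% N2/5% CO2, 16 h). Cell lysate VEGF measured by ELISA and normalised to cellular protein. Secreted VEGF in conditioned medium measured by modified ELISA. Compared with untreated control; one representative experiment in triplicate; significance p < 0.05.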

The nature of assay [5]: Inhibition of luciferase expression in TNT T7 coupled reticulocyte lysate system at 10 uM. Format: functional. The procedure, abridged:
as §2

Assay [6] has as its target Aryl hydrocarbon receptor nuclear translocator (Homo sapiens) (UniProt P27540). Nature of the assay: Inhibition of hypoxia-induced HIF1beta activation in human T47D cells at 0.3 uM after 4 hrs by Western blotting. The format is cell-based. Summed up:
as §1

Assay [7] concerns T47D. Briefly: Inhibition of hypoxia-induced secreted VEGF expression in human T47D cells at 0.3 uM after 16 by ELISA. The format is functional, cell-based. Summed up:
(§4)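 T47D cells given compound before hypoxia (1% O2, 16 h). Secreted VEGF protein in conditioned media measured by modified human VEGF ELISA and compared with normoxic control level.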
A general note: In an ELISA, binding on a coated surface is turned into a signal by an enzyme label.

Assay [8] deals with T1, Hypoxia inducible factors; HIF-1-alpha, HIF-2-alpha (Homo sapiens, UniProt Q16665+Q99814). Nature of the assay: Inhibition of hypoxia-induced HIF1 activation in human T47D cells after 16 hrs by luciferase reporter gene assay. Format: cell-based. For orientation: A reporter such as luciferase makes a cellular process visible.
Assay [9] concerns T47D. Nature of the assay: Inhibition of hypoxia-induced secreted VEGF expression in human T47D cells at 3 uM after 16 by ELISA relative to normoxic control. The format is functional. Summed up: as §4
For assay [10], the system named is T47D. Briefly: Inhibition of hypoxia-induced VEGF expression in human T47D cells at 3 uM after 16 hrs by ELISA. Format: cell-based. The procedure, abridged: as §3
The target in assay [11] is T1, Hypoxia inducible factors; HIF-1-alpha, HIF-2-alpha. Nature of the assay: Inhibition of hypoxia-induced HIF1 activation in human HeLa cells by luciferase reporter gene assay. The format is cell-based.
Assay [12] concerns T47D. Briefly: Inhibition of hypoxia-induced secreted VEGF expression in human T47D cells at 10 uM after 16 by ELISA relative to normoxic control. Format: functional. Summed up: as §4
For assay [13], the system named is T47D. Briefly: Inhibition of hypoxia-induced VEGF expression in human T47D cells at 10 uM after 16 hrs by ELISA. The format is cell-based. The procedure, abridged: as §3
Assay [14] addresses T1, Hypoxia inducible factors; HIF-1-alpha, HIF-2-alpha. Briefly: Inhibition of hypoxia-induced HIF1 activation in human T47D cells upto 30 uM after 16 hrs by luciferase reporter gene assay. The format is cell-based. The procedure, abridged: (§5)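 T47D cells transiently co-transfected with pTK-HRE3-luc and pRL-TK control, preincubated with compounds 30 min at 37 °C, then hypoxia (1% O2/94% N2/5% CO2) 16 h. Firefly luciferase activity normalized to Renilla, expressed as % inhibition versus induced control. Representative experiment, quadruplicate.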

Assay [15] has as its system T47D. Briefly: Inhibition of hypoxia-induced secreted VEGF expression in human T47D cells at 1 uM after 16 by ELISA. The format is functional, cell-based. Summed up:
as §4

Assay [16] has as its target T1, Hypoxia inducible factors; HIF-1-alpha, HIF-2-alpha. Nature of the assay: Inhibition of hypoxia-induced HIF1 activation in human T47D cells upto 10 uM by luciferase reporter gene assay. The format is cell-based. The procedure, abridged:
as §5

Assay [17] concerns T47D. Briefly: Inhibition of hypoxia-induced VEGF expression in human T47D cells at 1 uM after 16 hrs by ELISA. The format is cell-based. The procedure, abridged:
as §3

As usually defined, the inhibition is the share of the control response that was lost under treatment. Low values mean little suppression, high ones strong suppression. The IC50 is the concentration at which inhibition is half-maximal. Read a high IC50 as weaker potency.

Sequence of Aryl hydrocarbon receptor nuclear translocator (Homo sapiens) (P27540 whole entry): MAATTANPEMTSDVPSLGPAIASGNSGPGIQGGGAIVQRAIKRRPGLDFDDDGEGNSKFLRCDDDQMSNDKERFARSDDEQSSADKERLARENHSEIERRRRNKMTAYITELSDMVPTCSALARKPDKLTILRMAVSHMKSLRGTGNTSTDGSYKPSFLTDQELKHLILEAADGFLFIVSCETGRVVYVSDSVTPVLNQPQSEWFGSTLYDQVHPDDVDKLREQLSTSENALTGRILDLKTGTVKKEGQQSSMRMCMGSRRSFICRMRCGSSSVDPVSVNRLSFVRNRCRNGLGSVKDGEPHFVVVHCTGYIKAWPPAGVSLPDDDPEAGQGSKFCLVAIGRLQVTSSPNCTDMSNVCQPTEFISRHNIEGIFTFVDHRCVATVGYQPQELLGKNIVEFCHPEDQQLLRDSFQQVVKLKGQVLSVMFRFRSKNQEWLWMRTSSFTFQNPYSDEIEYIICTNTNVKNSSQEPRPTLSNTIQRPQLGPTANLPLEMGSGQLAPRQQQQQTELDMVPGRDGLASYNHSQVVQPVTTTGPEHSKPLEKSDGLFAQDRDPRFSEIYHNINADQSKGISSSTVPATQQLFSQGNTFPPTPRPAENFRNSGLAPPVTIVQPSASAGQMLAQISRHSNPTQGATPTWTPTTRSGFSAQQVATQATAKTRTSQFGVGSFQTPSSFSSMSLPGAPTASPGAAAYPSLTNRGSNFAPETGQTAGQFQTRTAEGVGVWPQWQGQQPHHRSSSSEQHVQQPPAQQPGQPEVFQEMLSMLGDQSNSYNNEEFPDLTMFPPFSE

Take `CC[C@H]1CN2CCc3cc(OC)c(OC)cc3[C@@H]2C[C@@H]1C[C@H]1NCCc2cc(OC)c(OC)cc21` [EMETINE]: the result in assay [1], in assay [2] and in [6] was inactive. Further, in the assay with T47D [3], the inhibition was found to be 69%. The compound further gave an Activity in the assay on T47D [4] of 58.8 pg/mL. For the same compound, the result (in assay [5]; in the assay with T47D [7]) was Active.

For `CC[C@H]1CN2CCc3cc(OC)c(OC)cc3[C@@H]2C[C@@H]1C[C@@H]1NCCc2cc(O)c(OC)cc21` [ISOCEPHAELINE], in assay [8], the IC50 was determined as 1.1 µM. For the same compound, the outcome (in [1]; in assay [6]; in the assay on T47D [7]) was inactive. The inhibition at 3 µM in the assay with T47D [9] worked out at 69%. In the assay on T47D [10], the result was Active.

For the compound `C[C@@H]1C[C@@H]([C@H](O)CC2CC(=O)NC(=O)C2)C(=O)[C@@H](C)C1` [CYCLOHEXIMIDE], the result (in assay [1]; in [6]; in the assay on T47D [7]) was inactive. In assay [11], this compound came in with an IC50 of 36 nM. Also, the inhibition at 10 µM with T47D [12] is 43%. Moreover, the result (with T47D [13]; in assay [5]) was Active.

As to `CC[C@H]1CN2CCc3cc(OC)c(OC)cc3[C@@H]2C[C@@H]1C[C@@H]1NCCc2cc(O)c(O)cc21`, the outcome (in [1]; in assay [14]; in assay [16]; in assay [6]; in the assay on T47D [7]) was inactive. For the same compound, the result in the assay on T47D [15] was Active.

`CC[C@H]1CN2CCc3cc(O)c(OC)cc3[C@@H]2C[C@@H]1C[C@@]1(O)NCCc2cc(O)c(OC)cc21` [KLUGINE]: the IC50 in [8] came to 0.2 µM. Also, the result (in [1]; in [2]; in assay [6]; in the assay on T47D [7]) was inactive. The inhibition in the assay with T47D [17] was found to be 56%. The result (with T47D [15]; in assay [5]) was Active.
